ChEMBL document CHEMBL1127049, “Nonpeptide angiotensin II receptor antagonists. 2. Design, synthesis, and structure-activity relationships of 2-alkyl-4-(1H-pyrrol-1-yl)-1H-imidazole derivatives: profile of 2-propyl-1-[[2'-(1H-tetrazol-5-yl)-[1,1' -biphenyl]-4-yl]-methyl]-4-[2-(trifluoroacetyl)-1H-pyrrol-1-yl]-1H- …” (J Med Chem, 1993)

How the values were obtained:
Rattus norvegicus [1] = test: Effect on mean arterial pressure after oral dosing at 10 mg/kg to renal hypertensive rats; format: functional, Artery
Outline: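 Male Sprague-Dawley rats, bilateral renal artery clipping at 5 weeks, used 10-12 weeks later; aortic cannula to neck, 48 h recovery; rats with mean BP <150 mmHg excluded. Compound suspended in 0.5% methocel in water, oral gavage 10 mg/kg in 2 mL/kg to conscious rats (n = 5-6). BP and heart rate recorded continuously, averaged over 30-min intervals.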

Rattus norvegicus [2] = test: Tested in vivo for effective dose (iv) that produces inhibition of pressor response to Angiotensin II in conscious normotensive rats; format: functional
[3] = target: T1, Angiotensin II receptor (AT-1) type-1 (Rattus norvegicus, UniProt P29089+P25095); test: Inhibitory concentration against binding of [125I]angiotensin II to rat liver expressing Angiotensin II receptor
T1 sequence (P29089 whole entry): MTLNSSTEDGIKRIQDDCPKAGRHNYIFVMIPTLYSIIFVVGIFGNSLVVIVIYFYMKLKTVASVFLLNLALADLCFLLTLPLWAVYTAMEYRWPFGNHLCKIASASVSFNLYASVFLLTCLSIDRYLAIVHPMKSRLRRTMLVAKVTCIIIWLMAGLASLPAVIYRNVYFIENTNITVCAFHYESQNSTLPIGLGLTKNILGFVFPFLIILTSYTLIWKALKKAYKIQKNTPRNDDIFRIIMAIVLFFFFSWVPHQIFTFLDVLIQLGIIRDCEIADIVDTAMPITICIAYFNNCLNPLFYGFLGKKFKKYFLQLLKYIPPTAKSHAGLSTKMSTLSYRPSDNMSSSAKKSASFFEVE
T1 sequence (P25095 whole entry): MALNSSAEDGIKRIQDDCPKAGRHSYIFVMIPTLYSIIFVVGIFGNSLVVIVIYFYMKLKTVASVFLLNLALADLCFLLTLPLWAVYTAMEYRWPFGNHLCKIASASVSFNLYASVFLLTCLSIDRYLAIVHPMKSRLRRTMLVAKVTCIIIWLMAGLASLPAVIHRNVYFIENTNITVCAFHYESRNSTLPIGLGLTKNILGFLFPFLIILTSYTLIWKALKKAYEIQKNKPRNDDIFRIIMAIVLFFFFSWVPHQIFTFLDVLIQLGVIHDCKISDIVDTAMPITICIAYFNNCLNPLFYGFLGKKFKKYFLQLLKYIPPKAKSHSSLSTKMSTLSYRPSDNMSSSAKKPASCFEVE
Outline: (§1)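 Rat liver membranes homogenized in 10 mM HEPES pH 7.4 with protease inhibitors, captopril and PMSF. Nonspecific binding defined with 1.0 µM saralasin. No BSA. IC50 by nonlinear fit to mass-action equation from at least five or six concentrations.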

[4] = target: T1, Angiotensin II receptor (AT-1) type-1; test: Tested for inhibitory concentration against AT1 receptor binding affinity in rat liver; outline: as §1

## CCCc1nc(-n2cccc2C(=O)C(F)(F)F)c(C(=O)OC)n1Cc1ccc(-c2ccccc2-c2nn[nH]n2)cc1
Rattus norvegicus [1]
  Change in BP: -28
Rattus norvegicus [2]
  ED50: 36 µg/min/kg
[3]
  IC50: 3.64 nM

## CCCc1nc(-n2cccc2C(=O)O)c(C(N)=O)n1Cc1ccc(-c2ccccc2-c2nn[nH]n2)cc1
[3]
  IC50: 8.76 nM

## CCCc1nc(-n2c(C)ccc2C)c(C(=O)O)n1Cc1ccc(-c2ccccc2-c2nn[nH]n2)cc1
Rattus norvegicus [1]
  Change in BP: -26
[3]
  IC50: 0.82 nM

## CCCc1nc(C(F)(F)C(F)(F)F)c(C(=O)O)n1Cc1ccc(-c2ccccc2-c2nn[nH]n2)cc1
[4]
  IC50: 3.4 nM

## CCCCc1nc(-n2cccc2)c(C(=O)c2ccccc2)n1Cc1ccc(-c2ccccc2-c2nn[nH]n2)cc1
[3]
  IC50: 23.3 nM

## CCCc1nc(-n2cccc2C(=O)C(F)(F)F)c(C#N)n1Cc1ccc(-c2ccccc2-c2nn[nH]n2)cc1
[3]
  IC50: 171 nM

## CCCCc1nc(Cl)c(CO)n1Cc1ccc(-c2ccccc2-c2nnn[nH]2)cc1 [LOSARTAN]
Rattus norvegicus [1]
  Change in BP: -27
Rattus norvegicus [2]
  ED50: 75.9 µg/min/kg

## CCCCc1nc(-n2cccc2)c(C(=O)O)n1Cc1ccc(-c2ccccc2-c2nn[nH]n2)cc1
Rattus norvegicus [1]
  Change in BP: -27
Rattus norvegicus [2]
  ED50: 38 µg/min/kg
[3]
  IC50: 1.57 nM

## CCCc1nc(-n2c(C)ccc2CCC)c(C(=O)OC)n1Cc1ccc(-c2ccccc2-c2nn[nH]n2)cc1
[3]
  IC50: 15.1 nM

## CCCCc1nc(-n2cccc2C(=O)C(F)(F)F)c(C(=O)OC)n1Cc1ccc(-c2ccccc2-c2nn[nH]n2)cc1
Rattus norvegicus [1]
  Change in BP: -19
[3]
  IC50: 3.57 nM

## CCCc1nc(-n2ccc(C(=O)OC)c2C)c(C(=O)O)n1Cc1ccc(-c2ccccc2-c2nn[nH]n2)cc1
[3]
  IC50: 1.37 nM

## CCCc1nc(-n2c(C)ccc2C)c(C(=O)OC)n1Cc1ccc(-c2ccccc2-c2nn[nH]n2)cc1
Rattus norvegicus [1]
  Change in BP: -8
[3]
  IC50: 20.9 nM

## CCCc1nc(-n2c(Cl)ccc2Cl)c(C(=O)O)n1Cc1ccc(-c2ccccc2-c2nn[nH]n2)cc1
[3]
  IC50: 0.14 nM

## CCCc1nc(-n2cccc2C=O)c(C(=O)O)n1Cc1ccc(-c2ccccc2-c2nn[nH]n2)cc1
[3]
  IC50: 0.8 nM

## CCCc1nc(-n2c(C)ccc2CCC)c(C(=O)O)n1Cc1ccc(-c2ccccc2-c2nn[nH]n2)cc1
Rattus norvegicus [1]
  Change in BP: -6
[3]
  IC50: 0.9 nM

## CCCc1nc(-n2cccc2C(=O)OC)c(C#N)n1Cc1ccc(-c2ccccc2-c2nn[nH]n2)cc1
[3]
  IC50: 53.3 nM

## CCCc1nc(-n2c(C)ccc2C)c(/C=C/C(=O)O)n1Cc1ccc(-c2ccccc2-c2nn[nH]n2)cc1
Rattus norvegicus [1]
  Change in BP: -8
Rattus norvegicus [2]
  ED50: 16.4 µg/min/kg
[3]
  IC50: 3.32 nM

## COC(=O)c1c(-n2c(C)ccc2C)nc(C2CC2)n1Cc1ccc(-c2ccccc2-c2nn[nH]n2)cc1
[3]
  IC50: 65.5 nM

## CCCc1nc(-n2ccc(C(=O)OCC)c2)c(C(=O)O)n1Cc1ccc(-c2ccccc2-c2nn[nH]n2)cc1
[3]
  IC50: 22 nM

## CCCc1nc(-n2c(C)ccc2C)c(CO)n1Cc1ccc(-c2ccccc2-c2nn[nH]n2)cc1
[3]
  IC50: 23.8 nM

## CCCc1nc(-n2ccc(C(=O)OC)c2C)c(C(=O)OC)n1Cc1ccc(-c2ccccc2-c2nn[nH]n2)cc1
[3]
  IC50: 18.8 nM

## CCCCc1nc(-n2cccc2)c(C#N)n1Cc1ccc(-c2ccccc2-c2nn[nH]n2)cc1
[3]
  IC50: 209 nM

## CCCc1nc(-n2cccc2C(O)C(F)(F)F)c(C#N)n1Cc1ccc(-c2ccccc2-c2nn[nH]n2)cc1 (stereo not given)
[3]
  IC50: 233 nM

## CCCc1nc(-n2cccc2)c(/C=C/C(=O)O)n1Cc1ccc(-c2ccccc2-c2nn[nH]n2)cc1
[3]
  IC50: 4 nM

## CCCCc1nc(-n2cccc2C(=O)C(F)(F)F)c(C(=O)O)n1Cc1ccc(-c2ccccc2-c2nn[nH]n2)cc1
Rattus norvegicus [1]
  Change in BP: -16
[3]
  IC50: 2.37 nM

## CCCCc1nc(Cl)c(C(=O)O)n1Cc1ccc(-c2ccccc2-c2nn[nH]n2)cc1 [CARBOXYLIC ACID METABOLITE]
Rattus norvegicus [1]
  Change in BP: -22
Rattus norvegicus [2]
  ED50: 13.6 µg/min/kg

## CCCc1nc(-n2cccc2C(=O)C(F)(F)F)c(C(=O)O)n1Cc1ccc(-c2ccccc2-c2nn[nH]n2)cc1
Rattus norvegicus [1]
  Change in BP: -29
Rattus norvegicus [2]
  ED50: 6.23 µg/min/kg
[3]
  IC50: 0.58 nM

## CCCc1nc(-n2cccc2)c(C#N)n1Cc1ccc(-c2ccccc2-c2nn[nH]n2)cc1
[3]
  IC50: 332 nM

## CCCc1nc(-n2c(C)ccc2C)c(C#N)n1Cc1ccc(-c2ccccc2-c2nn[nH]n2)cc1
[3]
  IC50: 188 nM

## CCCc1nc(-n2ccc(C(=O)OCC)c2)c(C(=O)OC)n1Cc1ccc(-c2ccccc2-c2nn[nH]n2)cc1
[3]
  IC50: 158 nM

## CCCc1nc(-n2cccc2)c(C(=O)O)n1Cc1ccc(-c2ccccc2-c2nn[nH]n2)cc1
Rattus norvegicus [1]
  Change in BP: -25
Rattus norvegicus [2]
  ED50: 27 µg/min/kg
[3]
  IC50: 1.71 nM

## CCCc1nc(-n2c(C)ccc2C)c(C=O)n1Cc1ccc(-c2ccccc2-c2nn[nH]n2)cc1
[3]
  IC50: 13.7 nM

## CCCc1nc(-n2cccc2C(O)C(F)(F)F)c(C(=O)O)n1Cc1ccc(-c2ccccc2-c2nn[nH]n2)cc1 (stereo not given)
[3]
  IC50: 1.04 nM

## CCCCc1nc(-n2cccc2)cn1Cc1ccc(-c2ccccc2-c2nn[nH]n2)cc1
[3]
  IC50: 27 nM

## CCCc1nc(-n2cccc2)c(/C=C(\C)C(=O)O)n1Cc1ccc(-c2ccccc2-c2nn[nH]n2)cc1
[3]
  IC50: 2.5 nM

## CCCc1nc(-n2cccc2)cn1Cc1ccc(-c2ccccc2-c2nn[nH]n2)cc1
[3]
  IC50: 5.6 nM

## Cc1ccc(C)n1-c1nc(C2CC2)n(Cc2ccc(-c3ccccc3-c3nn[nH]n3)cc2)c1C(=O)O
Rattus norvegicus [1]
  Change in BP: -11
[3]
  IC50: 2.81 nM

## CCCc1nc(-n2cccc2)c(C(=O)OCC)n1Cc1ccc(-c2ccccc2-c2nn[nH]n2)cc1
Rattus norvegicus [1]
  Change in BP: -22
[3]
  IC50: 12.2 nM

## CCCc1nc(-n2c(Cl)ccc2Cl)c(C(=O)OCC)n1Cc1ccc(-c2ccccc2-c2nn[nH]n2)cc1
[3]
  IC50: 3.93 nM

## CCCc1nc(-n2cccc2)c(/C=C(\C)C(=O)OCC)n1Cc1ccc(-c2ccccc2-c2nn[nH]n2)cc1
Rattus norvegicus [1]
  Change in BP: -12
[3]
  IC50: 2.8 nM

## CCCc1nc(-n2ccc(C(=O)O)c2C)c(C(=O)O)n1Cc1ccc(-c2ccccc2-c2nn[nH]n2)cc1
[3]
  IC50: 11 nM

## CCCc1nc(-n2ccc(C(=O)O)c2)c(C(=O)O)n1Cc1ccc(-c2ccccc2-c2nn[nH]n2)cc1
[3]
  IC50: 25.1 nM

## CCCc1nc(-n2cccc2C(=O)O)c(C#N)n1Cc1ccc(-c2ccccc2-c2nn[nH]n2)cc1
[3]
  IC50: 103 nM

## CCCc1nc(-n2c(C)ccc2C)c(/C=C/C(=O)OC)n1Cc1ccc(-c2ccccc2-c2nn[nH]n2)cc1
[3]
  IC50: 21.6 nM

## CCCc1nc(-n2cccc2C(=O)O)c(C(=O)O)n1Cc1ccc(-c2ccccc2-c2nn[nH]n2)cc1
[3]
  IC50: 11.2 nM
